Test results reported in PubChem BioAssay.
Values without a mark were called inactive. The source made the active and inactive calls.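 Rule for the calls, unless noted: active = viability at or below 30% in both replicate assays; inconclusive = viability at or below 30% in just one of the two assays; inactive = the rest.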

Assay: HUVEC growth inhibition – cell-based, human, primary screen (AID 575);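 note: 100% = median of untreated cell wells with 0.1% DMSO on each plate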
Conditions: HUVEC proliferation, CellTiter-Glo luminescence, 72 h; at 10 µM; active compounds read low
In short: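 Test system – primary HUVEC, no more than 12 passages · Dosing – one dose, 10 µM final, 0.1% DMSO · Times – 72 h treatment at 37 °C · Measured by – ATP-based CellTiter-Glo luminescent read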

SMILES	viability
CC(CCc1ccccc1)NC(=O)C1CCCN(c2nnc(-n3cccc3)s2)C1 (stereo not drawn)	97.1%
O=C(c1cc(C2CC2)on1)N1CCN(C(c2ccccc2)c2ccccc2)CC1	113%
O=C(C1COc2ccccc2O1)N1CCCC1 (stereo not drawn)	86.8%
CCCCOC(=O)Nc1nc2ccc(OC)cc2s1	92.3%
CCn1cc(C(=O)NCC2CCCO2)c(=O)c2cc(S(=O)(=O)N(C)C3CCCCC3)ccc21 (stereo not drawn)	69.5%
CCCNC(=O)CS(=O)(=O)Cc1nc(-c2cccc(OC)c2)oc1C	109%
CC(=O)C1=C(N2CCCCC2)CCC1=O	109%
CCOC(=O)C1CCN(Cc2ccc(F)c(Br)c2)CC1	106%
Cc1ccc(N(C(=O)c2ccncc2)C2C=CS(=O)(=O)C2)cc1 (stereo not drawn)	101%
COc1ccc(CCNC(=O)C2(C)CCC(=O)N2Cc2ccc3c(c2)OCO3)cc1OC (stereo not drawn)	88.2%
COc1ccc(C2c3c(oc4ccccc4c3=O)C(=O)N2c2ccc(C)cn2)cc1OC (stereo not drawn)	98.6%
CCn1cc(C(=O)NCCCOC)c(=O)c2cc(S(=O)(=O)N(C)C)ccc21	89.3%
Cc1cc(C)nc(/N=C2\NC(=O)CC(C(=O)O)N2c2ccc(Cl)cc2)n1 (stereo not drawn)	88.7%
O=C(O)c1ccccc1S(=O)(=O)NCC(O)COc1ccc(Br)cc1 (stereo not drawn)	119%
COC(=O)Cn1c(=NC(=O)CSCC(=O)Nc2cc(C)on2)sc2ccccc21	90.4%
COc1ccc(S(=O)(=O)N(CC(=O)N2CCN(c3ccccc3OC)CC2)c2ccccc2)cc1	51.8%
CCOc1ccccc1NC(=O)CC1Nc2cc(C)c(C)cc2NC1=O (stereo not drawn)	68.7%
COc1ccc(N2Cc3ccccc3C2)cc1Cl	81.9%
CCOC(=O)C(CC)n1nc(C)n2c(cc3sccc32)c1=O (stereo not drawn)	110%
CCOC(=O)C(CC)(CCC(=O)O)c1csc(N)n1 (stereo not drawn)	101%

SMILES	viability
CCOc1ccc(NC(=O)CN2C(=O)C3CCCN3C2=O)cc1 (stereo not drawn)	94.6%
CCOC(=O)N1CCN(C(=O)COc2ccc(S(=O)(=O)NC(C)C)cc2)CC1	106%
O=C(NC1CCCc2ccccc21)c1ccc(CNc2c(N3CCOCC3)c(=O)c2=O)cc1 (stereo not drawn)	95.5%
CNC(=O)c1ccsc1NC(=O)c1ccccc1	83.8%
N#Cc1cc2c(nc1SCC(=O)N1CCCCC1)CCCC2	88.3%
COc1ccc(N2CCN(c3oc(COc4ccccc4Cl)nc3C#N)CC2)cc1	104%
COc1ccccc1S(=O)(=O)Cc1ccc(C(=O)N2CCN(c3ccc(C)cc3)C(C)C2)o1 (stereo not drawn)	52.4%
CCOC(=O)N1CCC(c2cc(=O)n3[nH]c(C)c(-c4ccc(F)cc4)c3n2)CC1	7% (active)
O=C1CCCC2=C1C(c1cccc(Br)c1)n1nc(-c3ccco3)nc1N2 (stereo not drawn)	80.6%
CCc1ccccc1NC(=O)c1cnc2n(c1=O)CCS2	95%
CC(CCc1ccco1)NC(=O)Cn1ncc2c1-c1ccccc1OC2 (stereo not drawn)	90.8%
COc1cccc(NC(=O)C2CCCN(S(=O)(=O)c3cccc4cccnc34)C2)c1 (stereo not drawn)	77.8%
COc1ccc(C(=O)Nc2nncs2)c(OC)c1	93.1%
CNC(=O)c1ccccc1NC(=O)c1c(O)c2c([nH]c1=O)CCCC2	98.9%
Cc1occc1C(=O)N1CCN(Cc2ccccc2)CC1	98.1%
CN(C)CCCN1C(=O)CSC1c1ccccc1 (stereo not drawn)	91.6%
CCc1ccc(N(CC(=O)NC2CCCC2)S(=O)(=O)c2c(C)noc2C)cc1	101%
CSc1cccc(NC(=O)C2CCN(S(=O)(=O)c3ccc(F)cc3)CC2)c1	93.7%
O=C(CSc1nnc(Cn2c(=O)sc3ccccc32)n1-c1ccccc1)Nc1nccs1	66.9%

Assay: growth inhibitors of H69AR lung tumor, primary screen, human, duplicate replicates (AID 580;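 active = viability at or under a set limit in both replicates, limit being median viability minus 3 SD, cut at about 48% in these data, passing the limit was not always enough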;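 note: 100% = mean luminescence of untreated wells and 0% = no signal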)
Conditions: H69AR lung tumor cells viability, ATP luminescence, 72 h; at 10 µM; active compounds read low

SMILES	viability
CC(CCc1ccccc1)NC(=O)C1CCCN(c2nnc(-n3cccc3)s2)C1 (stereo not drawn)	82.6%
O=C(c1cc(C2CC2)on1)N1CCN(C(c2ccccc2)c2ccccc2)CC1	87.7%
O=C(C1COc2ccccc2O1)N1CCCC1 (stereo not drawn)	94.8%
CCCCOC(=O)Nc1nc2ccc(OC)cc2s1	99.7%
CCn1cc(C(=O)NCC2CCCO2)c(=O)c2cc(S(=O)(=O)N(C)C3CCCCC3)ccc21 (stereo not drawn)	68.5%
CCCNC(=O)CS(=O)(=O)Cc1nc(-c2cccc(OC)c2)oc1C	87.7%
CC(=O)C1=C(N2CCCCC2)CCC1=O	98.3%
CCOC(=O)C1CCN(Cc2ccc(F)c(Br)c2)CC1	85.5%
Cc1ccc(N(C(=O)c2ccncc2)C2C=CS(=O)(=O)C2)cc1 (stereo not drawn)	103%
COc1ccc(CCNC(=O)C2(C)CCC(=O)N2Cc2ccc3c(c2)OCO3)cc1OC (stereo not drawn)	92.8%
COc1ccc(C2c3c(oc4ccccc4c3=O)C(=O)N2c2ccc(C)cn2)cc1OC (stereo not drawn)	94.3%
CCn1cc(C(=O)NCCCOC)c(=O)c2cc(S(=O)(=O)N(C)C)ccc21	87.6%
Cc1cc(C)nc(/N=C2\NC(=O)CC(C(=O)O)N2c2ccc(Cl)cc2)n1 (stereo not drawn)	96%
O=C(O)c1ccccc1S(=O)(=O)NCC(O)COc1ccc(Br)cc1 (stereo not drawn)	99.9%
COC(=O)Cn1c(=NC(=O)CSCC(=O)Nc2cc(C)on2)sc2ccccc21	88.5%
COc1ccc(S(=O)(=O)N(CC(=O)N2CCN(c3ccccc3OC)CC2)c2ccccc2)cc1	86.8%
CCOc1ccccc1NC(=O)CC1Nc2cc(C)c(C)cc2NC1=O (stereo not drawn)	59.2%
COc1ccc(N2Cc3ccccc3C2)cc1Cl	89.9%
CCOC(=O)C(CC)n1nc(C)n2c(cc3sccc32)c1=O (stereo not drawn)	85.1%
CCOC(=O)C(CC)(CCC(=O)O)c1csc(N)n1 (stereo not drawn)	102%

SMILES	viability
CCOc1ccc(NC(=O)CN2C(=O)C3CCCN3C2=O)cc1 (stereo not drawn)	101%
CCOC(=O)N1CCN(C(=O)COc2ccc(S(=O)(=O)NC(C)C)cc2)CC1	90.3%
O=C(NC1CCCc2ccccc21)c1ccc(CNc2c(N3CCOCC3)c(=O)c2=O)cc1 (stereo not drawn)	91.7%
CNC(=O)c1ccsc1NC(=O)c1ccccc1	80.8%
N#Cc1cc2c(nc1SCC(=O)N1CCCCC1)CCCC2	87.6%
COc1ccc(N2CCN(c3oc(COc4ccccc4Cl)nc3C#N)CC2)cc1	92.3%
COc1ccccc1S(=O)(=O)Cc1ccc(C(=O)N2CCN(c3ccc(C)cc3)C(C)C2)o1 (stereo not drawn)	7.92% (active)
CCOC(=O)N1CCC(c2cc(=O)n3[nH]c(C)c(-c4ccc(F)cc4)c3n2)CC1	21.3% (active)
O=C1CCCC2=C1C(c1cccc(Br)c1)n1nc(-c3ccco3)nc1N2 (stereo not drawn)	103%
CCc1ccccc1NC(=O)c1cnc2n(c1=O)CCS2	91.6%
CC(CCc1ccco1)NC(=O)Cn1ncc2c1-c1ccccc1OC2 (stereo not drawn)	92.9%
COc1cccc(NC(=O)C2CCCN(S(=O)(=O)c3cccc4cccnc34)C2)c1 (stereo not drawn)	82.7%
COc1ccc(C(=O)Nc2nncs2)c(OC)c1	96.9%
CNC(=O)c1ccccc1NC(=O)c1c(O)c2c([nH]c1=O)CCCC2	109%
Cc1occc1C(=O)N1CCN(Cc2ccccc2)CC1	89.3%
CN(C)CCCN1C(=O)CSC1c1ccccc1 (stereo not drawn)	94.4%
CCc1ccc(N(CC(=O)NC2CCCC2)S(=O)(=O)c2c(C)noc2C)cc1	84%
CSc1cccc(NC(=O)C2CCN(S(=O)(=O)c3ccc(F)cc3)CC2)c1	84.4%
O=C(CSc1nnc(Cn2c(=O)sc3ccccc32)n1-c1ccccc1)Nc1nccs1	84.2%
